PAFAH2 FP inh: PAFAH2 enzyme inhibitors, primary screen, biochemical, fluorescence polarization, human. recombinant PAFAH2, FP-rhodamine activity probe. inhibition, % at 3.39 µM. hit rate 0.99% among 340,000. AID 492956, 2010;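 active = inhibition above the mean over all tested compounds plus 3 SD, cut at about 30% in these data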;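 note: inhibitors block probe labeling of enzyme so polarization drops; 0% = enzyme with DMSO and 100% = wells lacking PAFAH2 protein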
NR3A LBD binder: binders of NR3A ligand-binding domain, primary screen, biophysical, differential scanning fluorimetry, uHTS. Tm shift relative to glycine control, % at 25 µM. Glutamate receptor ionotropic, NMDA 3A (GRIN3A) ligand-binding domain. hit rate 2.5% among 340,000. NR3A LBD differential scanning fluorimetry, Tm shift; 0% = protein alone, 100% = glycine-bound protein;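 active = melting temperature shift of at least 10% of the positive control shift, at one fixed dose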
pPAFAH inh: pPAFAH enzyme inhibitors, primary screen, biochemical, fluorescence polarization, human; hit rate 1.5% among 330,000; inhibition, % at 3.39 µM; recombinant pPAFAH, FP-rhodamine probe fluorescence polarization;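 active = inhibition above the mean inhibition across the screen plus 3 SD, cut at about 25% in these data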;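 note: inhibitors block binding of the rhodamine activity-based probe so polarization drops; 0% = enzyme with DMSO and 100% = wells lacking pPAFAH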
UCH37 DUB inh: inhibitors of human UCH37 deubiquitinase, primary screen, biochemical, Ub-AMC cleavage, fluorescence | Ubiquitin carboxyl-terminal hydrolase isozyme L5 (Homo sapiens), Q9Y5K5 | purified proteasome/UCH37 | inhibition, % (test concentration not listed) | hit rate 0.33% among 330,000;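 active = mean inhibition over replicate wells above about 20%, limit read from the data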;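 note: 0% = compound-free wells with enzyme and 100% = wells lacking proteasome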
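Material: Human UCH37 enzyme supplied as purified proteasome complex | Schedule: 30 min preincubation with enzyme, 25 min cleavage at room temperature | Detection: AMC fluorescence 355/460 nm | Measure: % inhibition of Ub-AMC cleavage fluorescence | Controls: Wells without proteasome as full block, compound-free enzyme plus substrate as uninhibited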
PAFAH1B3 inh: PAFAH1B3 enzyme inhibitors, primary screen, biochemical, fluorescence polarization, human. Platelet-activating factor acetylhydrolase IB subunit alpha1 (Homo sapiens), Q15102. recombinant PAFAH1B3, FP-rhodamine probe. inhibition, % at 3.39 µM. hit rate 0.28% among 340,000;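 active = inhibition above the screen-wide average of all tested compounds plus 3 SD, cut at about 25% in these data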;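 note: 0% = enzyme with DMSO only and 100% = wells lacking PAFAH1B3 protein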
Target sequence (Q15102 whole entry, looked up): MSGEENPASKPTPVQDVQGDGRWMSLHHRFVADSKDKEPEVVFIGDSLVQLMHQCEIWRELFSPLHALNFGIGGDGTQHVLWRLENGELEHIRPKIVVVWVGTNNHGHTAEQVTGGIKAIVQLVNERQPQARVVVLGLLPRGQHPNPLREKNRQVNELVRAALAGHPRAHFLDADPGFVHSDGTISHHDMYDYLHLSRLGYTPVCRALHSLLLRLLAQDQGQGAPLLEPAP
PAFAH1B2 FP inh: PAFAH1B2 enzyme inhibitors, primary screen, biochemical, fluorescence polarization, human; Platelet-activating factor acetylhydrolase IB subunit alpha2 (Homo sapiens), P68402; inhibition, % at 3.39 µM; recombinant PAFAH1B2, FP-rhodamine activity probe; hit rate 1.2% among 340,000;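 active = inhibition above the mean of all tested compounds plus 3 SD, cut at about 24% in these data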;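 note: 0% = enzyme with DMSO and 100% = wells lacking PAFAH1B2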
Target sequence (P68402 whole entry, looked up): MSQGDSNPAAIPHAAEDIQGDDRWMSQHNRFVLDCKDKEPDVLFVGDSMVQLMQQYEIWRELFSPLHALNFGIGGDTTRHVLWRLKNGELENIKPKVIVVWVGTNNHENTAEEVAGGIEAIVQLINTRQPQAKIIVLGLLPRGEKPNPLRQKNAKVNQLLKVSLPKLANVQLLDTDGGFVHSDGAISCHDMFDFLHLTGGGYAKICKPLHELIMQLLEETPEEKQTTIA
PAFAH2 FP conf: PAFAH2 enzyme inhibitors, confirmation, biochemical, fluorescence polarization, human; AID 493030, 2011; inhibition, % at 3.39 µM; hit rate 65% among 2,300; recombinant PAFAH2, FP-rhodamine activity probe; shares compounds with PAFAH2 FP inh;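 active = mean inhibition over three repeats above a set limit taken from the earlier primary screen, cut at about 30% in these data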;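 note: inhibitor blocks binding of rhodamine activity probe so polarization falls; 0% = enzyme with DMSO and 100% = wells lacking PAFAH2 protein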
* = called active by the depositor. Sampled rows, rich in hits. Any-hit rate of the full collection: about 4.8%.

`CCCCC(=O)N/N=C/c1c(O)n(Cc2ccc(F)cc2)c(=O)[nH]c1=O` gave PAFAH2 FP inh -3, NR3A LBD binder -3, pPAFAH inh 9, UCH37 DUB inh 5, PAFAH1B3 inh -2 and PAFAH1B2 FP inh 13.
CN(CCCCC(=O)C=NO)Cc1ccccc1 (tested in a mixture with another compound) was read as UCH37 DUB inh -1.
For Cn1cc(C(=O)OCC(=O)NC2(C#N)CCCCC2)c2ccccc21 the results were PAFAH2 FP inh 81*, NR3A LBD binder 0, UCH37 DUB inh 0, PAFAH1B3 inh 6, PAFAH1B2 FP inh 6 and PAFAH2 FP conf 81*.
Screening Cc1cc(C(=O)OCC(=O)Nc2cccc(F)c2)c(C)n1C1CC1 returned PAFAH2 FP inh 65*, NR3A LBD binder -1, pPAFAH inh 6, UCH37 DUB inh 7, PAFAH1B3 inh 9, PAFAH1B2 FP inh 1 and PAFAH2 FP conf 51*.
CN1C(=O)C(Cc2ccccc2)C(=O)N(C)C1=O was read as PAFAH2 FP inh 5, NR3A LBD binder 10, PAFAH1B3 inh 10 and PAFAH1B2 FP inh 2.
COc1ccc(C(O)P(=O)(Oc2ccccc2)Oc2ccccc2)cc1 (stereo not given) was read as PAFAH2 FP inh 33*, NR3A LBD binder -2, pPAFAH inh -2, UCH37 DUB inh 2, PAFAH1B3 inh 5, PAFAH1B2 FP inh -1 and PAFAH2 FP conf 18.
Screening CC(C)N1CCN(Cc2cccc([N+](=O)[O-])c2)CC1 returned PAFAH2 FP inh 117*, NR3A LBD binder -1, pPAFAH inh 6, UCH37 DUB inh 5, PAFAH1B3 inh 5, PAFAH1B2 FP inh 9 and PAFAH2 FP conf 5.
For COc1ccc(N2C(=O)/C(=C/c3ccc(C)o3)C(=O)NC2=S)cc1 the results were PAFAH2 FP inh 12, NR3A LBD binder 1, UCH37 DUB inh 1, PAFAH1B3 inh 5 and PAFAH1B2 FP inh -5.
For C=CCOC(=O)C1C(C(=O)O)C2(Cl)C(Cl)=C(Cl)C1(Cl)C2(Cl)Cl (stereo not given) the results were PAFAH2 FP inh 31*, NR3A LBD binder -6, UCH37 DUB inh 5, PAFAH1B3 inh 8, PAFAH1B2 FP inh 21 and PAFAH2 FP conf 21.
`NC(=O)c1ccc(N=Nc2c(O)[nH]c(=O)[nH]c2=O)cc1` gave pPAFAH inh 7.
For Cn1cc(C(=O)OCC(=O)NC2(C#N)CCCC2)c2ccccc21 the results were PAFAH2 FP inh 65*, NR3A LBD binder 2, pPAFAH inh 10, UCH37 DUB inh 3, PAFAH1B3 inh 3, PAFAH1B2 FP inh 0 and PAFAH2 FP conf 49*.
`Oc1c(Cl)cccc1Cc1cc(Cl)cc(Cl)c1O` gave PAFAH2 FP inh 37*, NR3A LBD binder 12*, UCH37 DUB inh 4, PAFAH1B3 inh 6, PAFAH1B2 FP inh 5 and PAFAH2 FP conf 25.
For O=P(NC(c1ccccc1)c1ccccc1)(Oc1ccccc1)Oc1ccccc1 the results were PAFAH2 FP inh -2, NR3A LBD binder -2, pPAFAH inh 8, UCH37 DUB inh 0, PAFAH1B3 inh 1 and PAFAH1B2 FP inh -3.
